Yeast fitness data for 167 variants are collected here from the RNAGym collection of RNA variant scans (doi:10.1126/science.aae0568).

Fewer inactive variants are shown than the library holds.

Sequences and labels used below:
B1: tRNA (parent)
chain: GUUCCGUUGGCGUAAUGGUAACGCGUCUCCCUCCUAAGGAGAAGACUGCGGGUUCGAGUCCCGUACGGAACG

Variants of B1 are the subject of this series. Nature of the series: yeast fitness relative to wild type (ratio to wild type); higher = fitter; tRNA-Arg(CCU), competitive growth, 37 C, YPD. The procedure, abridged: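 Variants of the tRNA-Arg(CCU) gene were chemically synthesised with a 3% per-site mutation rate across 69 sites and placed at the native genomic locus in Saccharomyces cerevisiae. Six parallel replicates of the pooled strains were competed in YPD at 37°C for 24 hours, and gene amplicons from the start and end populations were read by 100-nucleotide paired-end sequencing. Darwinian fitness relative to wild type was derived from changes in genotype frequencies. Genotypes required ≥ 100 starting reads, and estimates < 0.5 were set to 0.5.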
With A15U C24A C29G, the yeast fitness is ≤ 0.5.

With A15G C60G, the yeast fitness was found to be 0.668.

Regarding A15G C60A, the yeast fitness was found to be 0.687.

As to A15G G18A G38C, the yeast fitness was ≤ 0.5.

For the variant A15G G51A A65U, the yeast fitness was ≤ 0.5.

As for A15G G38C U64A G68A A69C, the yeast fitness is ≤ 0.5.

As for A15G G48A A70C, the yeast fitness turned out to be 0.748.

Consider A15G C49A, for which the yeast fitness was determined as 0.735.

With A15G U32A G38A G52A C66U, the yeast fitness was ≤ 0.5.

Regarding A15U C24G C62U A69U, the yeast fitness was ≤ 0.5.

With A15G G17C G23A G25A C66U, the yeast fitness is ≤ 0.5.

As to A15U C22U C33G G50A, the yeast fitness is ≤ 0.5.

Consider A15U C22U A57U, for which the yeast fitness is ≤ 0.5.

As to A15G G38C, the yeast fitness came to 0.669.

For the variant A15G G38A, the yeast fitness came to 0.866.

With A15G C31A U54C, the yeast fitness was ≤ 0.5.

As to A15U A57C A65G, the yeast fitness was ≤ 0.5.

In the case of A15G C62U A69U, the yeast fitness is 0.934.

Take A15U C24G G63A: the yeast fitness was ≤ 0.5.

A15G U26G A65C: the yeast fitness was 0.632.

A15G C49G G56C: the yeast fitness is ≤ 0.5.

Take A15G U35A G52A U59C C66A G67A: the yeast fitness was ≤ 0.5.

A15G G58A: the yeast fitness was determined as 0.909.

Regarding A15G G58C, the yeast fitness came out at 0.949.

A15U A20G C27U C66A: the yeast fitness is ≤ 0.5.

Consider A15U C24G C34U U53C C55G C62A, for which the yeast fitness was ≤ 0.5.

Take A15U C22U G52A: the yeast fitness amounted to 0.596.

A15G C30G A37C: the yeast fitness is ≤ 0.5.

Take A15U A42U C46U C55G: the yeast fitness is ≤ 0.5.

A15U C24G U53A U64A: the yeast fitness is ≤ 0.5.

For the variant A15G U19C A21G, the yeast fitness worked out at 0.656.

On to A15G G39C A40C, for which the yeast fitness is 0.622.

Take A15U C22G C31U A57C: the yeast fitness was ≤ 0.5.

On to A15G C62U A70U, for which the yeast fitness turned out to be 0.73.

Regarding A15G C34U A42G C49A, the yeast fitness is ≤ 0.5.

As to A15G C29G G52A C66U, the yeast fitness stood at 0.671.

For the variant A15U A36G, the yeast fitness turned out to be 0.665.

Take A15U C24G G44C G58C G68U: the yeast fitness was ≤ 0.5.

For the variant A15U A37G A65C, the yeast fitness was ≤ 0.5.

Take A15G G25A C61U A70U: the yeast fitness was ≤ 0.5.

On to A15G C30A C49G C55U, for which the yeast fitness was ≤ 0.5.

On to A15G G63C A65G, for which the yeast fitness worked out at 0.543.

Turning to A15G C30G U64C, the yeast fitness is ≤ 0.5.

As to A15U A20U G56C, the yeast fitness is ≤ 0.5.

For the variant A15U A21C G52A, the yeast fitness is ≤ 0.5.

Consider A15G C33G G51A, for which the yeast fitness came out at 0.665.

Regarding A15G G25A C60U G68C, the yeast fitness was found to be 0.561.

Consider A15U A36U G48C C66U, for which the yeast fitness is ≤ 0.5.

As to A15G U26A G41A U64A A70C, the yeast fitness was ≤ 0.5.

For A15U C27A A43C, the yeast fitness was found to be 0.592.

On to A15G C29G C31A A37G, for which the yeast fitness is ≤ 0.5.

For the variant A15G G17A U26C C61U G67A, the yeast fitness was ≤ 0.5.

On to A15G C30U, for which the yeast fitness is 0.894.

For A15G C30G, the yeast fitness came out at 0.631.

Take A15G C30A: the yeast fitness was determined as 0.807.

Regarding A15G G25A G38A, the yeast fitness was ≤ 0.5.

Consider A15U C22U G44C A65G, for which the yeast fitness is ≤ 0.5.

Regarding A15G U28A C34G C46A, the yeast fitness is 0.501.

Consider A15G U47G A69C, for which the yeast fitness is ≤ 0.5.

Consider A15U C24G U32C A42C A43C, for which the yeast fitness is ≤ 0.5.

As to A15G C34U A42U U47A A57G, the yeast fitness is ≤ 0.5.

Turning to A15G C46U A69C, the yeast fitness worked out at 0.835.

A15G G68C: the yeast fitness turned out to be 0.648.

Turning to A15G G68U, the yeast fitness came out at 0.782.

Regarding A15G U16C C34U G44C, the yeast fitness was ≤ 0.5.

With A15G U26C G63A, the yeast fitness was ≤ 0.5.

As for A15G G41C A45G, the yeast fitness is ≤ 0.5.

A15G G39A A69U: the yeast fitness was 0.774.

On to A15G C33A U54A, for which the yeast fitness was ≤ 0.5.

On to A15G C31U U35C, for which the yeast fitness came out at 0.609.

For the variant A15G G44A C49U G50C A70G, the yeast fitness was ≤ 0.5.

As for A15G U32A G38A, the yeast fitness was determined as 0.525.

Regarding A15G U54C C55G C61G A65U, the yeast fitness was ≤ 0.5.

A15U C22A G23A C24A C46A A70G: the yeast fitness is ≤ 0.5.

Take A15G C31A C66G G68C: the yeast fitness was 0.563.

For A15G C46U A65U, the yeast fitness is 0.735.

Consider A15U A20C C34A G68C, for which the yeast fitness was ≤ 0.5.

With A15G U26C U32A C34U G38C G51A A57C C66U, the yeast fitness was ≤ 0.5.

For the variant A15G G56C C61U, the yeast fitness is ≤ 0.5.

With A15G C61U G67A, the yeast fitness worked out at 0.549.

On to A15G U35A A57G G58U C62G, for which the yeast fitness is ≤ 0.5.

For A15G U16C C34U G44C C61U, the yeast fitness was ≤ 0.5.

For A15U A65C, the yeast fitness worked out at 0.698.

In the case of A15U A40U G52A, the yeast fitness is ≤ 0.5.

Turning to A15G G25C G67A A70G, the yeast fitness is ≤ 0.5.

In the case of A15G C31G U35C, the yeast fitness came to 0.531.

Consider A15G C34U C49A, for which the yeast fitness was 0.6.

In the case of A15U A21G, the yeast fitness worked out at 0.785.

For the variant A15U A36C A40U A65U, the yeast fitness was ≤ 0.5.

A15U A42C: the yeast fitness is 0.787.

As for A15G U53C C61G, the yeast fitness was ≤ 0.5.

For A15G C31U A45U, the yeast fitness amounted to 0.668.

For A15G G25A C30A G52A, the yeast fitness is 0.563.

For A15G C30G C62G, the yeast fitness was ≤ 0.5.

For the variant A15U C22G C31U U64A G68C A70U, the yeast fitness is ≤ 0.5.

Consider A15G G17A C29G C31U C46A, for which the yeast fitness is ≤ 0.5.

Consider A15G G48C C61A, for which the yeast fitness was ≤ 0.5.

With A15G C33G G39C, the yeast fitness was ≤ 0.5.

Take A15G C29G C46U: the yeast fitness is 0.52.

Turning to A15U C22A G23A C24A C46A, the yeast fitness was ≤ 0.5.

On to A15G U32A G38A A69U, for which the yeast fitness is ≤ 0.5.

Consider A15U C24G G68A, for which the yeast fitness is ≤ 0.5.

As to A15G C29G C34G U64C, the yeast fitness is ≤ 0.5.

In the case of A15G U19A, the yeast fitness was determined as 1.13.

Take A15G C61G A70C: the yeast fitness is 0.639.

Consider A15G U32C, for which the yeast fitness was determined as 0.983.

For the variant A15G G17A C33U G39C, the yeast fitness came out at 0.54.

Consider A15G G25C G48A G56A, for which the yeast fitness came out at 0.79.

Consider A15U A45C C49G G58C, for which the yeast fitness is ≤ 0.5.

A15G U19C A37U: the yeast fitness was determined as 0.622.

On to A15G U26C G44A G50C A70G, for which the yeast fitness was ≤ 0.5.

In the case of A15G C30G A40U A42C C49G, the yeast fitness was ≤ 0.5.

In the case of A15G G41A U53G, the yeast fitness is ≤ 0.5.

In the case of A15G G18A C49U, the yeast fitness was 0.669.

Turning to A15U A40U C49U, the yeast fitness is 0.599.

For A15U A43C G48A G68C, the yeast fitness was ≤ 0.5.

On to A15G G18A G58C A69U, for which the yeast fitness is ≤ 0.5.

As for A15G C46G C55U, the yeast fitness was ≤ 0.5.

For A15G C46G C61G, the yeast fitness came to 0.567.

With A15G G39C A42C, the yeast fitness was 0.553.

Regarding A15G G17C C34U C60A, the yeast fitness is ≤ 0.5.

Take A15U A36G C55G G56A: the yeast fitness stood at 0.535.

With A15G G25C G48C, the yeast fitness came out at 0.576.

Consider A15G U53G, for which the yeast fitness was determined as 0.61.

A15G U53A: the yeast fitness was found to be 0.667.

With A15U A21G C31G C49A, the yeast fitness was ≤ 0.5.

A15G G23U C24G A45G: the yeast fitness came to 0.554.

As for A15G C55G, the yeast fitness was found to be 0.641.

In the case of A15G C55U, the yeast fitness worked out at 0.75.

As for A15U A36C G48C U59A C66U, the yeast fitness is ≤ 0.5.

A15G U19A U28A G63A: the yeast fitness is ≤ 0.5.

Turning to A15G G39A, the yeast fitness is 0.959.

For the variant A15U A21C C49A, the yeast fitness is ≤ 0.5.

In the case of A15G C31A G41C C49U, the yeast fitness is ≤ 0.5.

Take A15G C31U U47G G58C C62U: the yeast fitness is ≤ 0.5.

Take A15U A45U: the yeast fitness worked out at 0.593.

A15U A45G: the yeast fitness worked out at 0.732.

With A15U A37U C49G A65G, the yeast fitness is ≤ 0.5.

As to A15G G48C A57U, the yeast fitness turned out to be 0.511.

With A15U C24G A42C C66A, the yeast fitness worked out at 0.59.

Turning to A15G U28G A42U G48A, the yeast fitness is ≤ 0.5.

For the variant A15G U28A C34G C46A A69G, the yeast fitness is ≤ 0.5.

With A15G C31G U35C A57U, the yeast fitness is ≤ 0.5.

In the case of A15G U16C C29G G41A, the yeast fitness was determined as 0.599.

Take A15G U28G A42U G48A C61U: the yeast fitness was ≤ 0.5.

For A15G G25C C31U A70U, the yeast fitness was ≤ 0.5.

Regarding A15U C22A A43G G51C U59C C62U G68U, the yeast fitness was ≤ 0.5.

Turning to A15U C24G A65U, the yeast fitness was ≤ 0.5.

Take A15U A45C C49U: the yeast fitness was 0.618.

As for A15U A43G, the yeast fitness worked out at 0.726.

Take A15U A43U: the yeast fitness is 0.826.

For the variant A15U A37C A43U, the yeast fitness was determined as 0.514.

Take A15G G38C C66U: the yeast fitness was ≤ 0.5.

On to A15G G25A C61U, for which the yeast fitness was 0.558.

Consider A15U A40U C61U A70G, for which the yeast fitness worked out at 0.718.

With A15U A21G C24U C33U A40C A43C C49U C55U C61U, the yeast fitness was ≤ 0.5.

As to A15G U26G C30U A37C G39C C61G A69G, the yeast fitness is ≤ 0.5.

For A15G C61U, the yeast fitness stood at 0.65.

A15G C61G: the yeast fitness was found to be 0.698.

For the variant A15G C61A, the yeast fitness was 0.589.

As to A15U C24U A37U, the yeast fitness was ≤ 0.5.

With A15U C27A A65C A69C, the yeast fitness was 0.577.

In the case of A15G C46G, the yeast fitness was 0.897.

In the case of A15G C49U A69C, the yeast fitness was determined as 0.875.

A15G C31G C66U: the yeast fitness stood at 0.601.

With A15G G18A A45C, the yeast fitness was 0.57.

Consider A15G G51A, for which the yeast fitness came out at 0.668.
